In ChEMBL document CHEMBL4138161, “Discovery of simplified sampangine derivatives as novel fungal biofilm inhibitors” (Eur J Med Chem, 2018):
Converted amounts (≈) assume the structure as drawn. The source made the active and inactive calls. The calls are words filed in the database; no cut-off is given here.

Legend:
Nannizzia gypsea = test: Antifungal activity against Microsporum gypseum Cmccfmza after 24 hrs by spectrophotometric analysis; type: functional
Outline: (§1)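 Broth microdilution in RPMI 1640, inoculum 5×10^3 CFU/mL, compounds from 6.4 mg/mL DMSO stocks, 35 ℃ for 24 h. Growth read as OD600; MIC80 taken as lowest concentration giving 80% growth inhibition. Triplicate.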

Nakaseomyces glabratus = test: Antifungal activity against Candida glabrata 537 after 24 hrs by spectrophotometric analysis; type: functional; details: Nakaseomyces glabratus, 537, 24 h; outline: as §1
Cryptococcus neoformans = test: Antifungal activity against Cryptococcus neoformans 32609 after 24 hrs by spectrophotometric analysis; type: functional; details: Cryptococcus neoformans, 32609, 24 h; outline: as §1
Aspergillus fumigatus = test: Antifungal activity against Aspergillus fumigatus 07544 after 24 hrs by spectrophotometric analysis; type: functional; details: Aspergillus fumigatus, 07544, 24 h; outline: as §1
Trichophyton rubrum = test: Antifungal activity against Trichophyton rubrum Cmccftla after 24 hrs by spectrophotometric analysis; type: functional; outline: as §1
Candida parapsilosis = test: Antifungal activity against Candida parapsilosis 22019 after 24 hrs by spectrophotometric analysis; type: functional; details: Lodderomyces parapsilosis, 22019, 24 h; outline: as §1
Candida albicans [1] = test: Antifungal activity against Candida albicans SC5314 after 24 hrs by spectrophotometric analysis; type: functional; details: SC5314, 24 h; outline: as §1
Candida albicans [2] = test: Antifungal activity against Candida albicans SC5314 after 48 hrs by spectrophotometric analysis; type: functional; details: SC5314, 48 h
Candida albicans [3] = test: Antibiofilm activity against Candida albicans SC5314 assessed inhibition of yeast-to-hypha morphological transition at 0.5 ug/ml after 3 hrs; type: functional, organism-based
Outline: (§2)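 Yeast-to-hypha transition in YPD with 10% (v/v) FBS across compound concentrations; cell morphology photographed after 3 h at 37°C.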

Candida albicans [4] = test: Antibiofilm activity against Candida albicans SC5314 assessed inhibition of yeast-to-hypha morphological transition at 0.2 to 2 ug/ml after 3 hrs; type: functional, organism-based; outline: as §2

Row | Structure (SMILES) | MIC80 (Nannizzia gypsea) | MIC80 (Nakaseomyces glabratus) | MIC80 (Cryptococcus neoformans) | MIC80 (Aspergillus fumigatus) | MIC80 (Trichophyton rubrum) | MIC80 (Candida parapsilosis) | MIC80 (Candida albicans [1]) | MIC80 (Candida albicans [2]) | Activity (Candida albicans [3]) | inhibition (Candida albicans [4])
1 | COc1ccccc1-c1ccnc2c1C(=O)c1sc([N+](=O)[O-])cc1C2=O | 16 µg/mL (≈ 43.7 µM) | > 64 µg/mL | 8 µg/mL (≈ 21.8 µM) | 16 µg/mL (≈ 43.7 µM) | 16 µg/mL (≈ 43.7 µM) | 16 µg/mL (≈ 43.7 µM) | 16 µg/mL (≈ 43.7 µM) | – | – | –
2 | O=C1c2cc([N+](=O)[O-])sc2C(=O)c2c(-c3ccccc3[N+](=O)[O-])ccnc21 | 8 µg/mL (≈ 21 µM) | > 64 µg/mL | 4 µg/mL (≈ 10.5 µM) | 64 µg/mL (≈ 168 µM) | 16 µg/mL (≈ 42 µM) | > 64 µg/mL | 16 µg/mL (≈ 42 µM) | – | – | –
3 | CN(C)c1ccc(-c2ccnc3c2C(=O)c2sc([N+](=O)[O-])cc2C3=O)cc1 | 16 µg/mL (≈ 42.2 µM) | > 64 µg/mL | 16 µg/mL (≈ 42.2 µM) | > 64 µg/mL | 4 µg/mL (≈ 10.5 µM) | 32 µg/mL (≈ 84.3 µM) | 32 µg/mL (≈ 84.3 µM) | – | – | –
4 | O=C1c2cc([N+](=O)[O-])sc2C(=O)c2c(C3CCNCC3)ccnc21 | 64 µg/mL (≈ 186 µM) | > 64 µg/mL | 32 µg/mL (≈ 93.2 µM) | > 64 µg/mL | > 64 µg/mL | > 64 µg/mL | > 64 µg/mL | – | – | –
5 | CC(c1ccccc1)c1ccnc2c1C(=O)c1sc([N+](=O)[O-])cc1C2=O (centres undefined) | 1 µg/mL (≈ 2.74 µM) | 8 µg/mL (≈ 22 µM) | 0.5 µg/mL (≈ 1.37 µM) | 4 µg/mL (≈ 11 µM) | 1 µg/mL (≈ 2.74 µM) | 4 µg/mL (≈ 11 µM) | 4 µg/mL (≈ 11 µM) | – | – | –
6 | CC(C)c1cnc2c(c1)C(=O)c1sc([N+](=O)[O-])cc1C2=O | 1 µg/mL (≈ 3.31 µM) | 4 µg/mL (≈ 13.2 µM) | 0.5 µg/mL (≈ 1.65 µM) | 4 µg/mL (≈ 13.2 µM) | 1 µg/mL (≈ 3.31 µM) | 4 µg/mL (≈ 13.2 µM) | 2 µg/mL (≈ 6.62 µM) | – | – | –
7 | Cc1cc[n+]([O-])c2c1C(=O)c1sc([N+](=O)[O-])cc1C2=O | 4 µg/mL (≈ 13.8 µM) | 64 µg/mL (≈ 220 µM) | 4 µg/mL (≈ 13.8 µM) | > 64 µg/mL | 8 µg/mL (≈ 27.6 µM) | 32 µg/mL (≈ 110 µM) | 8 µg/mL (≈ 27.6 µM) | – | – | –
8 | CCc1cnc2c(c1)C(=O)c1sc([N+](=O)[O-])cc1C2=O | 0.25 µg/mL (≈ 0.867 µM) | 1 µg/mL (≈ 3.47 µM) | 0.25 µg/mL (≈ 0.867 µM) | 2 µg/mL (≈ 6.94 µM) | 0.5 µg/mL (≈ 1.73 µM) | 1 µg/mL (≈ 3.47 µM) | 0.5 µg/mL (≈ 1.73 µM) | – | – | –
9 | Cc1ccnc2c1[C@H](O)c1sc([N+](=O)[O-])cc1[C@@H]2O (relative stereo) | 8 µg/mL (≈ 28.7 µM) | 2 µg/mL (≈ 7.19 µM) | 4 µg/mL (≈ 14.4 µM) | 16 µg/mL (≈ 57.5 µM) | 2 µg/mL (≈ 7.19 µM) | 8 µg/mL (≈ 28.7 µM) | 2 µg/mL (≈ 7.19 µM) | – | – | –
10 | CCC(C)n1ncn(-c2ccc(N3CCN(c4ccc(OCC5COC(Cn6cncn6)(c6ccc(Cl)cc6Cl)O5)cc4)CC3)cc2)c1=O (centres undefined) [ITRACONAZOLE] | 4 µg/mL (≈ 5.67 µM) | 1 µg/mL (≈ 1.42 µM) | 4 µg/mL (≈ 5.67 µM) | 8 µg/mL (≈ 11.3 µM) | 4 µg/mL (≈ 5.67 µM) | 8 µg/mL (≈ 11.3 µM) | 8 µg/mL (≈ 11.3 µM) | – | – | –
11 | O=C1c2ccccc2-c2nccc3ccnc1c23 [SAMPANGINE] | > 64 µg/mL | 16 µg/mL (≈ 68.9 µM) | 2 µg/mL (≈ 8.61 µM) | 16 µg/mL (≈ 68.9 µM) | 16 µg/mL (≈ 68.9 µM) | 4 µg/mL (≈ 17.2 µM) | 0.5 µg/mL (≈ 2.15 µM) | – | – | –

The next lines start with results.

Row | MIC80 (Nannizzia gypsea) | MIC80 (Nakaseomyces glabratus) | MIC80 (Cryptococcus neoformans) | MIC80 (Aspergillus fumigatus) | MIC80 (Trichophyton rubrum) | MIC80 (Candida parapsilosis) | MIC80 (Candida albicans [1]) | MIC80 (Candida albicans [2]) | Structure (SMILES) | Activity (Candida albicans [3]) | inhibition (Candida albicans [4])
12 | > 64 µg/mL | > 64 µg/mL | 64 µg/mL (≈ 300 µM) | > 64 µg/mL | > 64 µg/mL | > 64 µg/mL | > 64 µg/mL | – | Cc1ccnc2c1C(=O)c1occc1C2=O | – | –
13 | 2 µg/mL (≈ 7.29 µM) | 1 µg/mL (≈ 3.65 µM) | 0.5 µg/mL (≈ 1.82 µM) | 2 µg/mL (≈ 7.29 µM) | 0.5 µg/mL (≈ 1.82 µM) | 1 µg/mL (≈ 3.65 µM) | 0.25 µg/mL (≈ 0.912 µM) | – | Cc1ccnc2c1C(=O)c1sc([N+](=O)[O-])cc1C2=O | – | –
14 | 8 µg/mL (≈ 29.2 µM) | 4 µg/mL (≈ 14.6 µM) | 4 µg/mL (≈ 14.6 µM) | > 64 µg/mL | 4 µg/mL (≈ 14.6 µM) | > 64 µg/mL | 4 µg/mL (≈ 14.6 µM) | – | Cc1ccnc2c1C(=O)c1scc([N+](=O)[O-])c1C2=O | – | –
15 | > 64 µg/mL | > 64 µg/mL | > 64 µg/mL | > 64 µg/mL | 64 µg/mL (≈ 283 µM) | > 64 µg/mL | > 64 µg/mL | – | Cc1ccnc2c1C(=O)c1cn(C)cc1C2=O | – | –
16 | > 64 µg/mL | 8 µg/mL (≈ 34.9 µM) | 16 µg/mL (≈ 69.8 µM) | 16 µg/mL (≈ 69.8 µM) | 4 µg/mL (≈ 17.4 µM) | > 64 µg/mL | 16 µg/mL (≈ 69.8 µM) | – | Cc1ccnc2c1C(=O)c1sccc1C2=O | – | –
17 | > 64 µg/mL | 16 µg/mL (≈ 65.8 µM) | > 64 µg/mL | 64 µg/mL (≈ 263 µM) | 64 µg/mL (≈ 263 µM) | > 64 µg/mL | > 64 µg/mL | – | Cc1ccnc2c1C(=O)C1=C(OC(C)(C)C1)C2=O | – | –
18 | 1 µg/mL (≈ 3.47 µM) | 1 µg/mL (≈ 3.47 µM) | 0.5 µg/mL (≈ 1.73 µM) | 1 µg/mL (≈ 3.47 µM) | 0.5 µg/mL (≈ 1.73 µM) | 0.5 µg/mL (≈ 1.73 µM) | 0.25 µg/mL (≈ 0.867 µM) | 4 µg/mL (≈ 13.9 µM) | Cc1cnc2c(c1C)C(=O)c1sc([N+](=O)[O-])cc1C2=O | Active | inactive
